One series concerns SK-HEP1. In words: Antiproliferative activity against human SK-HEP1 cells assessed as inhibition of cell proliferation after 72 hrs by MTT assay. The class given is functional, cell-based. The note with it: SK-HEP1, 72 h. Summed up: (§1)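 Cells seeded in 96-well plates and grown 24 h to reach exponential growth, then exposed to test compounds in culture medium for 72 h. Viability read by MTT absorbance at 490 nm relative to untreated cells. IC50 is the concentration giving 50% inhibition of proliferation.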

The next series concerns HepG2. In words: Antiproliferative activity against human HepG2 cells assessed as inhibition of cell proliferation after 72 hrs by MTT assay. The class given is functional, cell-based. The note with it: HepG2, 72 h. Summed up: as §1
(In general: Tetrazolium dyes change colour on reduction, which living cells bring about.)

The next series relates to Huh-7. In words: Antiproliferative activity against human Huh-7 cells assessed as inhibition of cell proliferation after 72 hrs by MTT assay. The series is classed as functional, cell-based. As to conditions: Huh-7, 72 h. An outline of the steps:
as §1

Series [1] can be described thus: Selectivity index, ratio of CC50 for human HepG2 2.2.15 cells to IC50 for antiviral activity against HBV infected in human HepG2.2.15 cells assessed as inhibition of DNA replication. The note with it: read-out: Ratio CC50/IC50. The series is classed as toxicity, cell-based.
Series [2] in a line: Cytotoxicity against human HepG2 2.2.15 cells assessed as reduction in cell viability measured after 72 hrs by MTT assay. The series is classed as cell-based. Summed up: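 HepG2 2.2.15 cells (HBV-producing; grown in DMEM with 10% FBS, penicillin/streptomycin and 0.38 mg/mL G418) seeded in 96-well plates and grown 24 h, then treated 72 h with compounds. Viability read by MTT absorbance at 490 nm relative to untreated cells. CC50 is the dose causing 50% cell death.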

Series [3] relates to Hepatitis B virus. Description: Antiviral activity against HBV infected in human HepG2.2.15 cells assessed as inhibition of DNA replication at 0.8 uM supplemented with fresh medium containing compound every 2 days for 6 days by RT-PCR analysis relative to control. The class given is functional. The note with it: HepG2 2.2.15, 144 h, time 6 day. Summed up: (§2)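 HepG2 2.2.15 cells (2×10^5/well, 24-well) left 24 h to recover from trypsinization, then given fresh medium with compound (single-point screen at 0.8 μM), renewed every 2 days for 6 days. Intracellular HBV DNA extracted and quantified by real-time PCR. IC50 is the dose giving 50% inhibition of DNA replication, taken from dose–response.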

In series [4] the test system is Hepatitis B virus. In words: Antiviral activity against HBV infected in human HepG2.2.15 cells assessed as inhibition of DNA replication supplemented with fresh medium containing compound every 2 days for 6 days by RT-PCR analysis. The note with it: HepG2 2.2.15. The class given is functional, organism-based. Summed up: as §2
Series [5] relates to Hepatitis B virus. In words: Antiviral activity against lamivudine and entecavir-resistant HBV harboring rtL180 M/rtM204V/rtT184L mutant infected in human HepG2.2.15 cells assessed as inhibition of DNA replication at 10 uM supplemented with fresh medium containing compound every 2 days for 6 days by RT-PCR analysis relative to control. The series is classed as functional. The note with it: HepG2 2.2.15, 144 h, time 6 day.

Series [6] has as its system Hepatitis B virus. In words: Antiviral activity against HBV infected in human HepG2.2.15 cells assessed as inhibition of DNA replication at 10 uM supplemented with fresh medium containing compound every 2 days for 6 days by RT-PCR analysis relative to control. The series is classed as functional. The note with it: HepG2 2.2.15, 144 h, time 6 day.
The test system of series [7] is Hepatitis B virus. In words: Antiviral activity against lamivudine and entecavir-resistant HBV harboring rtL180 M/rtM204V/rtT184L mutant infected in human HepG2.2.15 cells assessed as inhibition of DNA replication at 100 uM supplemented with fresh medium containing compound every 2 days for 6 days by RT-PCR analysis relative to control. As to conditions: HepG2 2.2.15, 144 h, time 6 day. The series is classed as functional.

Series [8] concerns Hepatitis B virus. Description: Antiviral activity against HBV infected in human HepG2.2.15 cells assessed as inhibition of DNA replication at 100 uM supplemented with fresh medium containing compound every 2 days for 6 days by RT-PCR analysis relative to control. The series is classed as functional. As to conditions: HepG2 2.2.15, 144 h, time 6 day.
Series [9] concerns Hepatitis B virus. Description: Antiviral activity against HBV infected in human HepG2.2.15 cells assessed as inhibition of HBsAg production supplemented with fresh medium containing compound every 3 days for 6 days by EIA relative to control. The series is classed as functional, HepG2 2.2.15. The note with it: time 6 day.
Series [10] concerns Hepatitis B virus. Description: Antiviral activity against lamivudine and entecavir-resistant HBV harboring rtL180 M/rtM204V/rtT184L mutant infected in human HepG2.2.15 cells assessed as inhibition of DNA replication at 0.8 uM supplemented with fresh medium containing compound every 2 days for 6 days by RT-PCR analysis relative to control. The class given is functional. As to conditions: HepG2 2.2.15, 144 h, time 6 day.

23 compounds from ChEMBL document CHEMBL4765418, “Discovery of novel quinazolinone derivatives as potential anti-HBV and anti-HCC agents” (Eur J Med Chem, 2020) can be followed below.

One may read the IC50 as the concentration that gives 50% inhibition. As for `CNC(=O)c1cc(Oc2ccc(NC(=O)Nc3ccc(Cl)c(C(F)(F)F)c3)cc2)ccn1` [SORAFENIB], the IC50 came to 9.64 µM in the series with SK-HEP1, 7.67 µM in the series on HepG2 and 7.92 µM with Huh-7.

The term CC50 denotes the concentration giving 50% cytotoxicity. The inhibition is the percentage by which the read-out fell short of the control. On to `CN(C)CCOc1ccc2nc(SCc3ccccc3)n(Cc3cccs3)c(=O)c2c1`, for which the selectivity ratio in [1] is above 13. In addition, the CC50 at 72 h in series [2] is above 10 µM. The inhibition at 0.8 µM in the series on Hepatitis B virus [3] was 53.6%. The IC50 in the series with Hepatitis B virus [4] came to 0.77 µM.

For `C=C1[C@H](CO)[C@@H](O)C[C@@H]1n1cnc2c(=O)[nH]c(N)nc21` [ENTECAVIR], the inhibition at 10 µM was 18.9% in the series on Hepatitis B virus [5] and 96.9% in the series with Hepatitis B virus [6].

`CCN(CC)CCOc1ccc2nc(SCc3cc(C(C)=O)ccc3OC)n(Cc3ccco3)c(=O)c2c1`: the IC50 with HepG2 was found to be 17 µM. For the same compound, the CC50 at 72 h in [2] was above 10 µM. Further, the inhibition at 0.8 µM in the series with Hepatitis B virus [3] is 45.2%.

Take `COc1ccccc1CSc1nc2ccc(OCCCN(C)C)cc2c(=O)n1Cc1cccs1`: the IC50 in the series with HepG2 amounted to 8.81 µM. Further, the CC50 at 72 h in series [2] is above 10 µM. Besides, the inhibition at 0.8 µM in the series with Hepatitis B virus [3] is 21.6%.

Turning to `COc1ccc(C(C)=O)cc1CSc1nc2ccc(OCCCN(C)C)cc2c(=O)n1Cc1ccco1`, the selectivity ratio in series [1] is above 12.7. In addition, the results for the IC50 with HepG2 and in the series with Hepatitis B virus [4] were 9.4 µM and 0.79 µM, respectively. For the same compound, in [2], the CC50 at 72 h is above 10 µM. The inhibition at 0.8 µM in the series with Hepatitis B virus [3] is 54.2%.

Take `CCN(CC)CCOc1ccc2nc(SCc3cc(C(C)=O)ccc3OC)n(Cc3ccccc3)c(=O)c2c1`: the IC50 with HepG2 is above 20 µM. Also, the CC50 at 72 h in series [2] was above 10 µM. Moreover, the inhibition at 0.8 µM in the series on Hepatitis B virus [3] came out at 4.93%.

In the case of `COc1ccccc1CSc1nc2ccc(OCCCN(C)C)cc2c(=O)n1Cc1ccccc1`, the IC50 in the series with HepG2 worked out at 11.8 µM. Also, in series [2], the CC50 at 72 h is above 10 µM. Besides, the inhibition at 0.8 µM in the series on Hepatitis B virus [3] stood at 3.66%.

Regarding `CN(C)CCCOc1ccc2nc(SCc3ccccc3)n(Cc3ccccc3)c(=O)c2c1`, in the series with HepG2, the IC50 was above 20 µM. Moreover, the CC50 at 72 h in series [2] was above 10 µM. The inhibition at 0.8 µM in the series on Hepatitis B virus [3] is 42.8%.

As for `COc1ccccc1CSc1nc2ccc(OCCCN(C)C)cc2c(=O)n1Cc1ccco1`, in the series on HepG2, the IC50 was 6.76 µM. In addition, in [2], the CC50 at 72 h was found to be 8.38 µM. Besides, the inhibition at 0.8 µM with Hepatitis B virus [3] is 34.4%.

For `COc1ccc(C(C)=O)cc1CSc1nc2ccc(OCCN(C)C)cc2c(=O)n1Cc1ccco1`, the IC50 in the series with HepG2 is 11.3 µM. Moreover, the cytotoxic concentration (CC50) at 72 h in [2] is above 10 µM. The inhibition at 0.8 µM in the series with Hepatitis B virus [3] is 20.7%.

On to `CN(C)CCOc1ccc2nc(SCc3ccccc3)n(Cc3ccco3)c(=O)c2c1`, for which the IC50 with HepG2 stood at 17.5 µM. The CC50 at 72 h in series [2] is above 10 µM. Further, the inhibition at 0.8 µM in the series with Hepatitis B virus [3] turned out to be 21.7%.

As for `CCN(CC)CCOc1ccc2nc(SCc3ccccc3)n(Cc3ccccc3)c(=O)c2c1`, the selectivity ratio in series [1] is above 15.2. The IC50 was above 20 µM in the series on HepG2 and 0.66 µM in the series on Hepatitis B virus [4]. Further, the CC50 at 72 h in series [2] was above 10 µM. The inhibition at 0.8 µM in the series with Hepatitis B virus [3] is 64.5%.

For the compound `CCN(CC)CCOc1ccc2nc(SCc3ccccc3OC)n(Cc3ccco3)c(=O)c2c1`, in series [1], the selectivity ratio is above 13. Further, the IC50 with HepG2 was 19 µM; in the series on Hepatitis B virus [4] it was 0.77 µM. Moreover, the CC50 at 72 h in [2] is above 10 µM. Also, in the series on Hepatitis B virus [3], the inhibition at 0.8 µM was determined as 52.6%.

On to `CCN(CC)CCOc1ccc2nc(SCc3ccccc3OC)n(Cc3ccccc3)c(=O)c2c1`, for which the IC50 in the series on HepG2 is above 20 µM. In addition, in [2], the CC50 at 72 h is above 10 µM. Moreover, the inhibition at 0.8 µM in the series with Hepatitis B virus [3] came to 9.8%.

Take `Nc1ccn([C@@H]2CS[C@H](CO)O2)c(=O)n1` [LAMIVUDINE]: the selectivity ratio in [1] is above 1000. Moreover, the inhibition at 100 µM in the series with Hepatitis B virus [7] is 15.7%; in the series on Hepatitis B virus [8], 90%. Moreover, the CC50 at 72 h in series [2] was above 100 µM. In the series with Hepatitis B virus [3], the inhibition at 0.8 µM amounted to 84.4%. The IC50 with Hepatitis B virus [4] is below 0.1 µM. In addition, the “inhibition (INH)” value in the series with Hepatitis B virus [9] came to 9.09%.

Consider `COc1ccccc1CSc1nc2ccc(OCCN(C)C)cc2c(=O)n1Cc1ccccc1`, for which the IC50 with HepG2 was above 20 µM. Also, in [2], the CC50 at 72 h is above 10 µM. In the series on Hepatitis B virus [3], the inhibition at 0.8 µM stood at 11.8%.

`CCN(CC)CCOc1ccc2nc(SCc3ccccc3)n(Cc3ccco3)c(=O)c2c1`: the selectivity ratio in series [1] is above 15.9. In addition, the IC50 was found to be 17.3 µM in the series with HepG2 and 0.63 µM in the series on Hepatitis B virus [4]. Moreover, the inhibition at 0.8 µM turned out to be 58.9% in the series with Hepatitis B virus [10] and 67.5% in the series with Hepatitis B virus [3]. Further, the CC50 at 72 h in series [2] is above 10 µM. Moreover, the “inhibition (INH)” value in the series with Hepatitis B virus [9] stood at 13.64%.

On to `COc1ccccc1CSc1nc2ccc(OCCN(C)C)cc2c(=O)n1Cc1ccco1`, for which the selectivity ratio in series [1] is above 13.9. In addition, the IC50 was above 100 µM in the series on HepG2 and 0.72 µM in the series on Hepatitis B virus [4]. Further, in series [2], the CC50 at 72 h was above 10 µM. Also, in the series on Hepatitis B virus [3], the inhibition at 0.8 µM turned out to be 67.1%.

On to `CN(C)CCOc1ccc2nc(SCc3ccccc3)n(Cc3ccccc3)c(=O)c2c1`, for which, in [1], the selectivity ratio was above 14.7. Further, the 50% inhibitory concentration (IC50) with HepG2 was above 20 µM; in the series with Hepatitis B virus [4], 0.68 µM. Also, the CC50 at 72 h in [2] is above 10 µM. The inhibition at 0.8 µM in the series on Hepatitis B virus [3] turned out to be 65.5%.

Consider `O=c1[nH]cc(F)c(=O)[nH]1` [FLUOROURACIL], for which the IC50 in the series with HepG2 is 8.69 µM.

`COc1ccc(C(C)=O)cc1CSc1nc2ccc(OCCN(C)C)cc2c(=O)n1Cc1ccccc1`: in the series with HepG2, the IC50 came out at 19 µM. For the same compound, the CC50 at 72 h in series [2] was above 10 µM. In addition, the inhibition at 0.8 µM in the series on Hepatitis B virus [3] turned out to be 15.6%.

As for `COc1ccc(C(C)=O)cc1CSc1nc2ccc(OCCCN(C)C)cc2c(=O)n1Cc1cccs1`, the IC50 in the series on HepG2 stood at 8.98 µM. Besides, the CC50 at 72 h in [2] amounted to 9.63 µM. Besides, the inhibition at 0.8 µM in the series on Hepatitis B virus [3] worked out at 0.16%.
